# Assay results from ChEMBL document CHEMBL2029249, “N-Methyl-3-(tetrahydro-2H-pyran-4-yl)-2,3,4,9-tetrahydro-1H-carbazole-6-carboxamides as a novel class of cannabinoid receptors agonists with low CNS penetration” (Bioorg Med Chem Lett, 2012).
# Assays:
# [1] = biological target: Voltage-gated inwardly rectifying potassium channel KCNH2 (Homo sapiens, UniProt Q12809)
# [2] = Thermodynamic solubility of the compound at pH 7.4; conditions: buffer
# [3] = Intrinsic clearance in human liver microsomes at 1 uM in presence of NADPH; type: ADME, Microsome; conditions: read-out: CLH
# [4] = Ratio of drug level in brain to plasma in rat by microdialysis assay
# [5] = Apparent permeability from apical to basal side of human Caco2 cells at 10 uM; conditions: Caco-2
# Cannabinoid receptor 1 [6] = biological target: T1, Cannabinoid receptor 1 (Homo sapiens, UniProt P21554); test: Agonist activity at human CB1 receptor expressed in HEK293 cells assessed as [35S]GTPgamma binding relative to WIN55212-2; type: functional, cell-based
# Summary of the method: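 GTPγ35S binding on membranes from HEK293 EBNA cells stably transfected with cloned human CB1; Emax relative to WIN55,212-2 as reference agonist; means of at least three measurements.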
# Cannabinoid receptor 1 [7] = biological target: T1, Cannabinoid receptor 1; test: Agonist activity at human CB1 receptor expressed in HEK293 cells assessed as [35S]GTPgamma binding; type: functional, cell-based
# Cannabinoid receptor 1 [8] = biological target: T1, Cannabinoid receptor 1; test: Displacement of [3H]CP55940 from human CB1 receptor expressed in HEK293 cells; type: cell-based
# T1 sequence (P21554 whole entry): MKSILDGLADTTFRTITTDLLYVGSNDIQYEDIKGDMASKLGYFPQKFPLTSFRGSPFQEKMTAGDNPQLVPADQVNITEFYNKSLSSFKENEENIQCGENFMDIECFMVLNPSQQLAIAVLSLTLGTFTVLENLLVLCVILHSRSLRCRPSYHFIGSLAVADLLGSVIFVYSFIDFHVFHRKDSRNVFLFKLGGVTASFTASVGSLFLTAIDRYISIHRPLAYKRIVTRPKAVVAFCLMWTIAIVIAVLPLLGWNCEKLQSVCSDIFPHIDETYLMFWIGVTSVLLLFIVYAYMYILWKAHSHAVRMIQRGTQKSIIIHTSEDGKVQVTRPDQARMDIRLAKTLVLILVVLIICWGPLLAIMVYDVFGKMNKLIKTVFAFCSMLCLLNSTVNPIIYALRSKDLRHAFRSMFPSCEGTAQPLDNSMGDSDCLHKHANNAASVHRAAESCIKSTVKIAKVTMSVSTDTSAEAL
# Sequence of Voltage-gated inwardly rectifying potassium channel KCNH2 (Q12809 whole entry): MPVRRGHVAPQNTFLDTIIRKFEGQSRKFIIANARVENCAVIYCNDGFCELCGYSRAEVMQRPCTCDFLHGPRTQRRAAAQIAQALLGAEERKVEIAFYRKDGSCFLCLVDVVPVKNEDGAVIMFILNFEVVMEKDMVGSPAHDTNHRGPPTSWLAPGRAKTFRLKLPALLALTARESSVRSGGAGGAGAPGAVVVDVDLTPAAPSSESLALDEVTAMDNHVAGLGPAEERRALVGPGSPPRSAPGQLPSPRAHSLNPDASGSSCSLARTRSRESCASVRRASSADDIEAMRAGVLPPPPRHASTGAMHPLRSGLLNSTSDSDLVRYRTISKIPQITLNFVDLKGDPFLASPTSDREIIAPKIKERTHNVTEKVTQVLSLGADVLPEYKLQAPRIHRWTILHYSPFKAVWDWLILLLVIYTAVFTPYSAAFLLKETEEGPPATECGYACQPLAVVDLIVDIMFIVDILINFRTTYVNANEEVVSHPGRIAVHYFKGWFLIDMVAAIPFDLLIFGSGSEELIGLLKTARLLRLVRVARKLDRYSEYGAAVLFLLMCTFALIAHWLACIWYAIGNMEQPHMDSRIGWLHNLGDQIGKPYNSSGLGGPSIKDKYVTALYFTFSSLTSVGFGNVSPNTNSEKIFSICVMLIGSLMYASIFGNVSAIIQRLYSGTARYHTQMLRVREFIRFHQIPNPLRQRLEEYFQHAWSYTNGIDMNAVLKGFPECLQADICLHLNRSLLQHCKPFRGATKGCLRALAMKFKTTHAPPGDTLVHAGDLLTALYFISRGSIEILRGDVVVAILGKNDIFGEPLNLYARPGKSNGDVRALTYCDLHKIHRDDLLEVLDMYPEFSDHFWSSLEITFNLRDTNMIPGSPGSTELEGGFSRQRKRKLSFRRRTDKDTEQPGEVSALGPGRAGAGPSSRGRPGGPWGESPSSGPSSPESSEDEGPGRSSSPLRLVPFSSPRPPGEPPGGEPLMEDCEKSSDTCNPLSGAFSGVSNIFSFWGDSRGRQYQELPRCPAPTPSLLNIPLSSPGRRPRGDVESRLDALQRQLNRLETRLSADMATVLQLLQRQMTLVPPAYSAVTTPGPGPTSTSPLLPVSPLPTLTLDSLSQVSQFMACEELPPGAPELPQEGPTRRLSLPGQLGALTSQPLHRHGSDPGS
SMILES,IC50 [1] [nM],solubility thermodynamic [2] [µM],microsomal CLint at 1 µM [3] [µL/min/mg],Kp [4],Papp A→B at 10 µM [5] [nm/s],Emax (Cannabinoid receptor 1 [6]) [%],EC50 (Cannabinoid receptor 1 [7]) [nM],Ki (Cannabinoid receptor 1 [8]) [nM]
CNC(=O)CC[C@@H](CO)N(C)C(=O)c1ccc2c(c1)c1c(n2C)CC[C@@H](C2CCOCC2)C1,> 33000,> 3000,15,< 0.02,1.5,124,,
CN(C(=O)c1ccc2c(c1)c1c(n2C)CC[C@@H](C2CCOCC2)C1)[C@H](CO)CCC(=O)NCCF,> 33000,1310,27,0.025,1.1,118,,
CN(CCCC(=O)NCCF)C(=O)c1ccc2c(c1)c1c(n2C)CC[C@@H](C2CCOCC2)C1,,470,50,0.02,,108,12.9,
Cc1c(C(=O)c2cccc3ccccc23)c2cccc3c2n1[C@H](CN1CCOCC1)CO3 [WIN-552122],,2,,2.3,,,,
CN(CCCC(=O)NCCO)C(=O)c1ccc2c(c1)c1c(n2C)CC[C@@H](C2CCOCC2)C1,,2490,17,,,120,,
CCS(=O)(=O)n1c2c(c3cc(C(=O)N4CCC(C)CC4)ccc31)CN(C1CCOCC1)CC2,,> 1030,,0.07,130,120,,
CCN(CC(=O)NC1CC1)C(=O)c1ccc2c(c1)c1c(n2C)CCC(C2CCOCC2)C1 (racemic),,36,53,,,106,,
CCN(CC(=O)NCCF)C(=O)c1ccc2c(c1)c1c(n2C)CC[C@@H](C2CCOCC2)C1,,71,33,0.068,,107,9.8,
CCNC(=O)CC[C@@H](CO)N(C)C(=O)c1ccc2c(c1)c1c(n2C)CC[C@@H](C2CCOCC2)C1,,,21,0.011,,126,,
CONC(=O)CCCN(C)C(=O)c1ccc2c(c1)c1c(n2C)CC[C@@H](C2CCOCC2)C1,> 33000,1330,36,,,104,,
CCN(CC(=O)NC1CC1)C(=O)c1ccc2c(c1)c1c(n2C)CC[C@@H](C2CCOCC2)C1,,30,36,0.09,230,106,1.9,4.2
CNC(=O)CCCN(C)C(=O)c1ccc2c(c1)c1c(n2C)CCC(C2CCOCC2)C1 (racemic),,1550,27,,,121,,
CCCCCOc1ccc(C(=O)c2cccc3ccccc23)c2ccccc12,,,,0.29,,112,,
